Screens as filed in PubChem.
The list is not random: actives were taken first. Their share in the collection is about 3%.
TAAR1 ag = agonists of human TAAR1 | Q96RJ0 | CHO RD-HGA16 TAAR1, Fluo-8 calcium fluorescence; vehicle wells 0%, saturating PEA agonist 100% | activation, % at 3 µM | 360,000 compounds, 0.99% hits | AID 624467;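 active means activation above the mean activation of all test compounds in the run plus 3 SD, cut at about 38% in these data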
Target sequence (Q96RJ0 whole entry, looked up): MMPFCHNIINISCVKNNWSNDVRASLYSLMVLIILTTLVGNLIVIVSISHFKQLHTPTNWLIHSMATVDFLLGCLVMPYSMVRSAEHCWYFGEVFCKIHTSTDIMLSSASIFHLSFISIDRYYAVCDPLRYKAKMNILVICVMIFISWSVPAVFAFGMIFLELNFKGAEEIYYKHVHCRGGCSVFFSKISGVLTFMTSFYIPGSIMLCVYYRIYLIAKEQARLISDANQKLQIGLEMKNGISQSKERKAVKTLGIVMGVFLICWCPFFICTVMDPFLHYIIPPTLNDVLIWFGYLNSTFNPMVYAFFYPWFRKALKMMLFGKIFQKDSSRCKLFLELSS
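Repeats: no replicates (n 1) | Material: CHO-derived RD-HGA16 cells with stable Gα16 and human TAAR1 | Technique: Kinetic Fluo-8 calcium fluorescence | Schedule: 17-24 h seeding, 75 min 37 °C dye, 30 min RT | Evaluation: % activation from peak over basal fluorescence ratio, DMSO-to-PEA scaled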
TAAR1 antagonist = antagonists of human TAAR1 | CHO RD-HGA16 TAAR1, Fluo-8 calcium fluorescence, antagonist | inhibition, % at 3 µM | 360,000 compounds, 1.5% hits;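 active means inhibition above a per-plate cutoff, the mean inhibition of test compounds on that plate plus 3 SD, cut at about 49% in these data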;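 further: 0% = DMSO plus EC80 beta-PEA response and 100% = DMSO alone without agonist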
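Material: CHO RD-HGA16 cells bearing hTAAR1; compound dosing: one-point dosing, 3 µM nominal final; schedule: dye loading 75 min at 37 °C, then 30 min room temperature; measured by: calcium fluorescence with Fluo-8; control set: vehicle and agonist controls; replication: n of 1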
CHRM4 PAM = positive allosteric modulators of human muscarinic M4 receptor | P08173 | CHO-K1 hM4/Gqi5, Fluo-8 calcium fluorescence, ACh EC20; 0% = ACh EC20, 100% = maximal ACh | activation, % at 3 µM | 360,000 compounds, 0.4% hits | AID 624126;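 active means activation above its plate's cutoff, the mean activation of sample wells plus 3 SD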
M4 antag = CHRM4 antagonism in calcium assay; P08173; CHO-hM4 cells, ACh EC80, Fluo-8 calcium fluorescence; inhibition, % at 3 µM; 360,000 compounds, 0.73% hits; AID 624125;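 active means inhibition above its plate's cutoff, the mean inhibition of sample wells plus 3 SD, cut at about 27% in these data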;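 further: 0% = acetylcholine EC80 with DMSO and 100% = DMSO without agonist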
M4 ag = CHRM4 agonism in calcium assay; P08173; AID 624127; activation, % at 3 µM; CHO-K1 hM4/Gqi5, Fluo-8 calcium fluorescence; vehicle 0%, full acetylcholine response 100%; 360,000 compounds, 0.14% hits;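 active means activation above the run mean over all test wells plus 3 SD, cut at about 32% in these data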;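 further: peak over basal fluorescence ratio per well then scaled between controls; 0% = DMSO wells and 100% = acetylcholine at EC100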
Starred values were filed as active, the others as inactive; . = no result shown.

SMILES | TAAR1 ag | TAAR1 antagonist | CHRM4 PAM | M4 antag | M4 ag
COc1ccc(C(=O)/C=C/C(=O)N(CC(=O)NC2CCCCC2)Cc2ccccc2OC)c(O)c1 | 8.0 | 0.2 | -3.7 | -6.3 | 2.7
COC(=O)c1cc(=O)nc(NN=Cc2ccco2)s1 | -0.5 | -0.7 | 1.8 | -8.5 | -0.8
COc1ccc(C(CCNCc2ccc(N(C)C)cc2)C(C)C)cc1 (configuration not stated) | 10.5 | 1.1 | -51.9 | 41.9* | 27.3
CN(C)CCCn1c(SCc2c(Cl)cccc2Cl)nnc1-c1ccncc1 | -1.2 | -10.5 | 22.4* | 14.8 | 4.3
OC(COc1ccc(Br)cc1)CN1CCC(Cc2ccccc2)CC1 (configuration not stated) | 41.7* | -11.6 | -12.8 | 5.3 | 8.1
C[C@@H]1CN([C@@H](C)CO)C(=O)CCCn2nncc2CO[C@@H]1CN(C)C(=O)Nc1cccc(Oc2ccccn2)c1 | 3.3 | -21.4 | 7.4 | -11.5 | 0.6
CCCN1CCCCC(NC(=O)c2c(F)cccc2F)C1=O (configuration not stated) | 4.4 | -0.6 | . | . | .
C[C@H](CO)N1C[C@H](C)[C@@H](CN(C)Cc2ccc3c(c2)OCO3)Oc2cc(Br)ccc2S1(=O)=O | 1.4 | 50.0* | -12.1 | -12.7 | 11.0
CCOC(=O)C1(Cc2cccc(Cl)c2)CCCN(C(=O)CCOC)C1 (configuration not stated) | 10.9 | -0.1 | 23.8* | -14.9 | 1.8
O=C(OCn1ncc(Cl)c(Cl)c1=O)c1cccc(C(F)(F)F)c1 | . | . | -17.2 | 58.2* | 2.7
COc1ccc(C)cc1S(=O)(=O)N1CCC(C(=O)NC2CCCC2)CC1 | 0.9 | -10.0 | 20.3* | -5.5 | 4.4
Cc1c(Cl)sn(-c2ccc(Cl)cc2)c1=O | 11.8 | 60.7* | -4.0 | 37.9* | 4.3
COC(=O)C1=C(C)N(Cc2cccc(C(F)(F)F)c2)C(=NCc2ccc3c(c2)OCO3)NC1CCc1ccccc1 (configuration not stated) | 12.8 | -12.1 | . | . | .
O=C(O)Cn1c(C(F)(F)F)nc2ccccc21 | 3.6 | -24.3 | 19.5 | 32.1* | 1.1
CC(C)C[C@H]1COc2c(Cl)cccc2S(=O)(=O)N1Cc1cccc(Cl)c1 | 2.4 | -13.9 | . | . | .
COC(=O)[C@]12CCCCC=C1N(Cc1ccc3c(c1)OCO3)C(=O)[C@H](CC(=O)NCC1CCCCC1)C2 | 6.0 | 50.0* | -9.1 | -3.0 | 19.5
CCOc1ccc(N2CC(C(=O)N3CCN(c4ccccn4)CC3)CC2=O)cc1 (configuration not stated) | 0.2 | -12.7 | 4.7 | -2.0 | 1.6
COc1cc(OC)nc(C(NC(=O)C2CCN(Cc3c[nH]c4ccccc34)CC2)c2ccc(Cl)cc2)n1 (configuration not stated) | 26.1 | 28.0 | -9.0 | 18.2 | 13.0
Cc1cccc(C)c1NC(=O)C1(C)CN(S(C)(=O)=O)CC(=O)N1CCCN1CCOCC1 (configuration not stated) | 1.8 | -5.7 | 17.4 | -23.5 | 2.1
CCOC(=O)C1CCCN(C(=S)Nc2cc(C)cc(C)c2)C1 (configuration not stated) | 50.4* | 46.1 | 7.7 | -7.3 | 1.3
O=[N+]([O-])c1ccc(N/N=C/C=C/c2ccco2)cc1 | 15.7 | 38.6 | -15.8 | 21.1 | 37.6*
C=CCN=C1NC(c2cccc(Cl)c2)C(C(=O)OC)=C(C)N1C (configuration not stated) | 0.5 | 6.7 | . | . | .
Clc1nssc1=Nc1ccc(Br)cc1 | 41.9* | 32.3 | 0.4 | 1.6 | 13.2
COc1cc(OC)c(NC(=O)c2cc3ccccc3cc2O)cc1Cl | 10.0 | 31.1 | -2.9 | -9.0 | 8.4
CCN1C(=NCc2ccco2)N[C@@H](c2cccc(C(F)(F)F)c2)C(C(=O)OC)=C1C | 1.1 | 12.6 | 2.3 | 27.1* | 3.3
SMILES | TAAR1 ag | TAAR1 antagonist | CHRM4 PAM | M4 antag | M4 ag
Cc1onc(-c2ccccc2)c1C(=O)Nc1nnc(N(C)Cc2ccccc2)s1 | -0.6 | -23.3 | 18.0* | -11.0 | 5.2
CC(C)N1CCCC(C)(C(=O)Nc2nc3ccccc3[nH]2)C1 (configuration not stated) | 0.7 | -26.0 | 6.4 | -1.5 | 0.9
Cc1cc(/C=C(\C#N)C(=O)NC2CCCCCC2)c(C)n1C | 1.5 | -11.0 | 23.2* | 6.0 | 0.9
CN(C)C(=O)CSc1nnc(-c2cc(-c3cccs3)nc3ccccc23)o1 | 15.3 | 49.5* | 8.0 | 2.3 | 3.9
O=C(Nc1ccc(O)cc1)/C(=C\C=C\c1ccccc1)NC(=O)c1ccccc1 | 5.8 | 49.6* | -25.5 | 16.6 | 6.4
Cc1ccc(S(=O)(=O)N2CCC(C(=O)N3Cc4ccccc4C3)CC2)cc1 | 8.4 | -12.9 | 21.9* | -9.8 | 3.0
Cc1cc(NC(=O)c2cc(-c3ccc(C)s3)nc3ccccc23)no1 | 0.2 | 24.2 | 7.0 | -24.6 | 0.4
CC(C)C[C@@H]1COc2cc(N3CCC[C@H]3CO)ccc2S(=O)(=O)N1 | 2.1 | -15.3 | 3.9 | -0.2 | 1.7
O=C(CCNC(=O)c1ccc(Br)cc1)NNC(=O)c1ccccc1 | 40.4* | -10.8 | -4.3 | -6.2 | 2.0
COc1cccc(/C=C/C(=O)OCC(=O)N2c3ccccc3NC(=O)C2(C)C)c1 | 20.1 | 56.4* | -7.4 | 1.4 | 6.4
CC(C)(C)n1nc(C2CC2)c(Br)c1NC(=O)c1ccc(Cl)cc1 | -0.8 | -10.1 | . | . | .
COC(=O)C1=C(C)N(Cc2ccccc2)C(=S)N[C@H]1c1cccc(C(F)(F)F)c1 | 5.6 | 55.6* | -7.2 | 24.6 | 3.0
Nc1[nH]c(C(=O)c2ccccc2)c(-c2ccccc2C(F)(F)F)c1C(=O)c1c[nH]c2ccccc12 | 3.1 | -22.3 | . | . | .
CC[C@H](C)[C@H]1CNC(=O)C(=O)N1CC1CCN(CC(C)C)CC1 | 0.7 | -0.6 | . | . | .
CC(C)c1c(C(=O)N/N=C/C=C/c2ccccc2)nnn1-c1nonc1N | 41.8* | 34.5 | -6.5 | 0.1 | 14.0
Cc1sc2ncnc(N3CCC(C(=O)Nc4ccc(C#N)cc4)CC3)c2c1C | 7.8 | 11.6 | 23.6* | 1.2 | 3.0
O=C(NCC(F)(F)F)c1csc([C@@H]2O[C@H](CO)[C@H](O)[C@H](O)[C@H]2O)n1 | 7.5 | -33.7 | 1.2 | 0.3 | 1.4
CCCCNc1c(-c2ccc(OC)c(SC3CCCCC3)c2)nc2cnccn12 | . | . | -12.3 | 21.7 | 7.5
COc1ccc(C(=O)N2CCC[C@H]2C(=O)N2CCC[C@@H]2C(=O)NCc2ccccc2)cc1F | -0.1 | 11.8 | . | . | .
CSC1=NSC2=NC(=O)/C(=C\c3ccc(OC(=O)c4ccco4)cc3)C(=N)N12 | 1.8 | -22.2 | 2.6 | 7.4 | 1.1
Cc1cc(=O)oc(C)c1C(=O)NCC1COc2ccccc2O1 (configuration not stated) | 39.9* | -10.7 | 4.0 | -11.2 | 0.1
